Measurements published in ChEMBL document CHEMBL3853281, “Pregnane-10,2-carbolactones from a Hawaiian Marine Sponge in the Genus Myrmekioderma” (J Nat Prod, 2016).

Legend:
[1] = molecular target: Beta-secretase 1 (Homo sapiens, UniProt P56817); test: Inhibition of BACE1 (unknown origin) assessed as cleavage of amyloid precursor protein by beta-galactosidase enzyme complementation assay
[2] = molecular target: T1, PXR (NR1I2); CYP3A4 gene expression (Homo sapiens, UniProt O75469); test: Activation of human PXR expressed in human DPX2 cells assessed as induction of CYP3A4 gene expression at 0.1 uM measured after 24 hrs by luciferase reporter gene assay relative to control; assay type: cell-based; conditions: DPX2 cells expressing human PXR, read-out: FC
T1 sequence (O75469 whole entry): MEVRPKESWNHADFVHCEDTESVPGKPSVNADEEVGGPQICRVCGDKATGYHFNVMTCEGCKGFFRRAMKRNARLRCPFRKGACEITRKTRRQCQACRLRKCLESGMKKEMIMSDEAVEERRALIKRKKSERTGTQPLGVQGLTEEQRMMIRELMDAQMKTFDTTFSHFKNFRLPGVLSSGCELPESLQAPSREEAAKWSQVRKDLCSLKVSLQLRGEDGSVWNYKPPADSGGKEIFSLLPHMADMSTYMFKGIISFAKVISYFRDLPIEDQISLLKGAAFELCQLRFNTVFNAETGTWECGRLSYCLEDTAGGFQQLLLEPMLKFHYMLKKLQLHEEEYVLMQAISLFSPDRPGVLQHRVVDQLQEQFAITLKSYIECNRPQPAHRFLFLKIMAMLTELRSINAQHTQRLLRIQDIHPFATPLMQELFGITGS
Procedure, shortened: (§1)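 DPX2 cells stably carrying human PXR (NR1I2) and a luciferase reporter under two human CYP3A4 promoters. Cells were seeded, treated 24 h later with six compound concentrations in duplicate wells, then incubated 24 h more. Viable cells were counted by a fluorescent cytotoxicity read in the same wells, then luciferase (ONE-Glo) was read. Fold activation is relative to DMSO vehicle-treated cells.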

[3] = molecular target: T2, Nuclear receptor subfamily 1 group I member 2 (Homo sapiens, UniProt O75469); test: Activation of human PXR expressed in human DPX2 cells assessed as induction of CYP3A4 gene expression at 0.1 uM measured after 24 hrs by luciferase reporter gene assay relative to rifampicin; assay type: cell-based; conditions: dpx2, 24 h
T2 sequence (O75469 whole entry): T1 sequence (O75469 whole entry)
Procedure, shortened: (§2)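 PXR reporter run in stable DPX2 cells expressing human PXR with a luciferase reporter linked to two human CYP3A4 promoters. Compound (six concentrations, duplicate wells) was added 24 h after seeding, with a further 24 h incubation. Viability was read first, then luciferase in the same wells. Rifampicin was the reference at seven concentrations; activation is given as % of rifampicin response, with rifampicin at 10 μM.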

[4] = molecular target: T2, Nuclear receptor subfamily 1 group I member 2; test: Activation of human PXR expressed in human DPX2 cells assessed as induction of CYP3A4 gene expression at 10 uM measured after 24 hrs by luciferase reporter gene assay relative to rifampicin; assay type: cell-based; conditions: dpx2, 24 h; procedure, shortened: as §2
[5] = molecular target: T2, Nuclear receptor subfamily 1 group I member 2; test: Activation of human PXR expressed in human DPX2 cells assessed as induction of CYP3A4 gene expression at 0.4 uM measured after 24 hrs by luciferase reporter gene assay relative to rifampicin; assay type: cell-based; conditions: dpx2, 24 h; procedure, shortened: as §2
[6] = molecular target: T1, PXR (NR1I2); CYP3A4 gene expression; test: Activation of human PXR expressed in human DPX2 cells assessed as induction of CYP3A4 gene expression at 0.4 uM measured after 24 hrs by luciferase reporter gene assay relative to control; assay type: cell-based; conditions: DPX2 cells expressing human PXR, read-out: FC; procedure, shortened: as §1
[7] = molecular target: T1, PXR (NR1I2); CYP3A4 gene expression; test: Activation of human PXR expressed in human DPX2 cells assessed as induction of CYP3A4 gene expression at 4 uM measured after 24 hrs by luciferase reporter gene assay relative to control; assay type: cell-based; conditions: DPX2 cells expressing human PXR, read-out: FC; procedure, shortened: as §1
[8] = molecular target: T1, PXR (NR1I2); CYP3A4 gene expression; test: Activation of human PXR expressed in human DPX2 cells assessed as induction of CYP3A4 gene expression at 10 uM measured after 24 hrs by luciferase reporter gene assay relative to control; assay type: cell-based; conditions: DPX2 cells expressing human PXR, read-out: FC; procedure, shortened: as §1
[9] = molecular target: T2, Nuclear receptor subfamily 1 group I member 2; test: Activation of human PXR expressed in human DPX2 cells assessed as induction of CYP3A4 gene expression at 4 uM measured after 24 hrs by luciferase reporter gene assay relative to rifampicin; assay type: cell-based; conditions: dpx2, 24 h; procedure, shortened: as §2
[10] = molecular target: T2, Nuclear receptor subfamily 1 group I member 2; test: Activation of human PXR expressed in human DPX2 cells assessed as induction of CYP3A4 gene expression at 1 uM measured after 24 hrs by luciferase reporter gene assay relative to rifampicin; assay type: cell-based; conditions: dpx2, 24 h; procedure, shortened: as §2
[11] = molecular target: T1, PXR (NR1I2); CYP3A4 gene expression; test: Activation of human PXR expressed in human DPX2 cells assessed as induction of CYP3A4 gene expression at 40 uM measured after 24 hrs by luciferase reporter gene assay relative to control; assay type: cell-based; conditions: DPX2 cells expressing human PXR, read-out: FC; procedure, shortened: as §1
[12] = molecular target: T1, PXR (NR1I2); CYP3A4 gene expression; test: Activation of human PXR expressed in human DPX2 cells assessed as induction of CYP3A4 gene expression at 1 uM measured after 24 hrs by luciferase reporter gene assay relative to control; assay type: cell-based; conditions: DPX2 cells expressing human PXR, read-out: FC; procedure, shortened: as §1
[13] = molecular target: T2, Nuclear receptor subfamily 1 group I member 2; test: Activation of human PXR expressed in human DPX2 cells assessed as induction of CYP3A4 gene expression at 40 uM measured after 24 hrs by luciferase reporter gene assay relative to rifampicin; assay type: cell-based; conditions: dpx2, 24 h; procedure, shortened: as §2

Beta-secretase 1, sequence (P56817 whole entry): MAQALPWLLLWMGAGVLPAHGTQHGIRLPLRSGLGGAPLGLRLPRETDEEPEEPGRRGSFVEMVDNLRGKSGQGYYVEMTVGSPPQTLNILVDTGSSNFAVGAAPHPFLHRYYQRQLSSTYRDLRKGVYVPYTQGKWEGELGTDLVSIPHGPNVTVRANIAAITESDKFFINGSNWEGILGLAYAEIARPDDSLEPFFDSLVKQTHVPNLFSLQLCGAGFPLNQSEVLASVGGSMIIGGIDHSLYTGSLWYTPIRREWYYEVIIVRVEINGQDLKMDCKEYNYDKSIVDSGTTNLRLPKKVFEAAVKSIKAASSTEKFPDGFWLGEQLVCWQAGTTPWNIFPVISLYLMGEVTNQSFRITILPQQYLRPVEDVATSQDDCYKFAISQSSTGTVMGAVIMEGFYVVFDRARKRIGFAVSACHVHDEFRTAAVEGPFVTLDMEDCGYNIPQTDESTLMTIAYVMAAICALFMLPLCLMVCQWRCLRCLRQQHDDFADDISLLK

Row | IC50 [1] [µM] | fold induction at 24 h, 0.1 µM [2] | Activity [3] [%] | Activity [4] [%] | Activity [5] [%] | fold induction at 24 h, 0.4 µM [6] | fold induction at 24 h, 4 µM [7] | fold induction at 24 h, 10 µM [8] | Activity [9] [%] | Activity [10] [%] | fold induction at 24 h, 40 µM [11] | fold induction at 24 h, 1 µM [12] | Activity [13] [%] | Structure (SMILES)
1 | 82 |  |  |  |  |  |  |  |  |  |  |  |  | CC[C@]1(C)CCC2=C1CC[C@H]1[C@H]2C[C@@H](Cl)C2=C[C@@H](O)[C@@H]3C[C@@]21C(=O)O3
2 |  | 1.3 | 3 | 6 | 4 | 1.4 | 1.2 | 1.6 | 2 | 2 | 3.7 | 1.2 | 28 | C/C=C1\CC[C@H]2[C@@H]3CC=C4[C@@H](O)[C@@H](O)[C@@H]5C[C@]4(C(=O)O5)[C@H]3CC[C@]12C
